# Calls of active or inactive are those of the source. The rule behind the calls is not given here.
# Key:
# [1] = Inhibition of Saccharomyces cerevisiae alpha-glucosidase after 10 mins
# Summary of the method: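 Yeast α-glucosidase, 25 mU/mL final, in 10 mM phosphate buffer pH 7.28, preincubated with test compound (DMSO) 5 min at 37 °C. p-NPG substrate 80 μM final; stopped after 10 min with 0.5 M Na2CO3; 4-nitrophenol read at 400 nm against DMSO control. Eight concentrations; triplicate, at least two runs; IC50 taken graphically from percent activity vs log concentration.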
# [2] = target: Alpha-galactosidase (Coffea arabica) (UniProt Q42656); assay: Inhibition of green coffee bean alpha-galactosidase at 25 uM after 10 mins
# Alpha-galactosidase (Coffea arabica), sequence (Q42656 16-378 limits assumed): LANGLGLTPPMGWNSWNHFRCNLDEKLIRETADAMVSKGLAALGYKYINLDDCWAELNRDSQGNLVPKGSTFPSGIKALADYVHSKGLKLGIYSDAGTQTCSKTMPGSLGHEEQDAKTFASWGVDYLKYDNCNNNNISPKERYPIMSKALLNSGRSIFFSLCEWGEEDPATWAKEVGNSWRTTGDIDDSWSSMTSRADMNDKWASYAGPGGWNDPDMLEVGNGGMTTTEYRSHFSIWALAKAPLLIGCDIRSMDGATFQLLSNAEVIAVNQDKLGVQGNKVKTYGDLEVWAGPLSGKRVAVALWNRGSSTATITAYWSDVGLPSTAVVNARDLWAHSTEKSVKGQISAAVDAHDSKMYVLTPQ
# Summary of the method: (§1)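 Enzyme 12.5 mU per sample in buffer: β-glucosidase, 50 mM sodium citrate pH 5.0; α-mannosidase, 10 mM sodium acetate pH 4.5; α-galactosidase, 50 mM potassium phosphate pH 6.5. Compound in DMSO at 25 µM, preincubated 5 min at 37 °C; substrate added at 80 μM final; stopped after 10 min with 1 M Na2CO3. Absorbance compared with DMSO control; triplicate.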
# SH-SY5Y = assay: Cytotoxicity against human SH-SY5Y cells after 2 hrs by MTT assay; format: functional, cell-based
# Summary of the method: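 SH-SY5Y neuroblastoma cells exposed to compound at 5 μM and at a second concentration for 2 h. MTT (5 mg/mL in DMEM + 10% FBS) then added, 4 h at 37 °C. Supernatant removed, formazan dissolved in DMSO, absorbance read at 540 nm. Sextuplicate, repeated twice.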
# Canavalia ensiformis = assay: Inhibition of Canavalia ensiformis alpha-mannosidase at 25 uM after 10 mins; summary of the method: as §1
# Prunus dulcis = assay: Inhibition of almond beta-glucosidase at 25 uM after 10 mins; summary of the method: as §1
SMILES,IC50 [1],also measured
O=C1c2ccccc2C(=O)N1CCCCCCCCCCOc1ccc([N+](=O)[O-])c(C(F)(F)F)c1,830 nM,
Cc1cc(Cl)ccc1OCCN1C(=O)c2ccccc2C1=O,14800 nM,
O=C1c2ccccc2C(=O)N1CCCCCCCCCCOc1cccc(Cl)c1,1090 nM,
O=C1c2ccccc2C(=O)N1CCCCCCCCCCOc1ccc(Cl)cc1,1200 nM,
O=C1c2ccccc2C(=O)N1CCCCCCOc1ccccc1,10300 nM,
O=C1c2ccccc2C(=O)N1CCCOc1cccc(Cl)c1Cl,15000 nM,
O=C1c2ccccc2C(=O)N1CCCCCOc1ccccc1,20200 nM,
O=C1c2ccccc2C(=O)N1CCCCCCCCCCOc1cc(Cl)c(Cl)cc1[N+](=O)[O-],520 nM,inhibition [2]: inactive; inhibition (SH-SY5Y): inactive; inhibition (Canavalia ensiformis): inactive; inhibition (Prunus dulcis): inactive
O=C1c2ccccc2C(=O)N1CCCCCCCCCOc1ccccc1,3040 nM,
Cc1cc(Cl)cc(C)c1OCCN1C(=O)c2ccccc2C1=O,13000 nM,
Cc1cc([N+](=O)[O-])c(Cl)cc1OCCCCCCCCCCN1C(=O)c2ccccc2C1=O,650 nM,inhibition [2]: inactive; inhibition (SH-SY5Y): inactive; inhibition (Canavalia ensiformis): inactive; inhibition (Prunus dulcis): inactive
O=C1c2ccccc2C(=O)N1CCCCOc1ccccc1,33000 nM,
O=C1c2ccccc2C(=O)N1CCOc1ccccc1,296000 nM,
O=C1c2ccccc2C(=O)N1CCCOc1ccc(Cl)c(Cl)c1,7550 nM,
O=C1c2ccccc2C(=O)N1CCCCCCCCCCOc1ccc(Cl)cc1Cl,1190 nM,
O=C1c2ccccc2C(=O)N1CCCCCCCCOc1ccccc1,6500 nM,
O=C1c2ccccc2C(=O)N1CCCCCCCCCCOc1ccc(C(F)(F)F)cc1[N+](=O)[O-],1310 nM,
O=C1c2ccccc2C(=O)N1CCOc1ccc(Cl)cc1,94000 nM,
O=C1c2ccccc2C(=O)N1CCCCCCCCCCOc1ccc(Cl)c(Cl)c1,1000 nM,
O=C1c2ccccc2C(=O)N1CCCCCCCCCCOc1ccc(C(F)(F)F)cc1,830 nM,
Cc1ccc(OCCCCCCCCCCN2C(=O)c3ccccc3C2=O)cc1,2100 nM,

# The remaining molecules from weak to strong by IC50 [1], led by results:
IC50 [1],SMILES,also measured
240000 nM,O=C1c2ccccc2C(=O)N1CCCOc1ccccc1,
59000 nM,O=C1c2ccccc2C(=O)N1CCCOc1ccc(Cl)cc1,
52000 nM,OC[C@H]1NC[C@H](O)[C@@H](O)[C@@H]1O [DUVOGLUSTAT],
9500 nM,Cc1cc(Cl)cc(C)c1OCCCN1C(=O)c2ccccc2C1=O,
8900 nM,Cc1cc(Cl)ccc1OCCCN1C(=O)c2ccccc2C1=O,
3600 nM,Cc1cc(Cl)c([N+](=O)[O-])c(C)c1OCCCCCCCCCCN1C(=O)c2ccccc2C1=O,
3250 nM,Cc1cccc(C)c1OCCCCCCCCCCN1C(=O)c2ccccc2C1=O,
2500 nM,O=C1c2ccccc2C(=O)N1CCCCCCCCCCOc1ccccc1,
1780 nM,O=C1c2ccccc2C(=O)N1CCCCCCCCCCOc1ccccc1[N+](=O)[O-],
1340 nM,Cc1cc(Cl)cc(C)c1OCCCCCCCCCCN1C(=O)c2ccccc2C1=O,
1320 nM,Cc1cc([N+](=O)[O-])cc(C)c1OCCCCCCCCCCN1C(=O)c2ccccc2C1=O,
1080 nM,O=C1c2ccccc2C(=O)N1CCCCCCCCCCOc1cccc([N+](=O)[O-])c1,
970 nM,O=C1c2ccccc2C(=O)N1CCCCCCCCCCOc1ccc([N+](=O)[O-])cc1[N+](=O)[O-],
910 nM,Cc1ccc(Cl)cc1OCCCCCCCCCCN1C(=O)c2ccccc2C1=O,
860 nM,O=C1c2ccccc2C(=O)N1CCCCCCCCCCOc1ccc([N+](=O)[O-])cc1,
750 nM,O=C1c2ccccc2C(=O)N1CCCCCCCCCCOc1c(Cl)cc(Cl)cc1[N+](=O)[O-],inhibition [2]: inactive; inhibition (SH-SY5Y): inactive; inhibition (Canavalia ensiformis): inactive; inhibition (Prunus dulcis): inactive
475 nM,O=C1c2ccccc2C(=O)N1CCCCCCCCCCOc1ccc(Cl)cc1[N+](=O)[O-],inhibition [2]: inactive; inhibition (SH-SY5Y): inactive; inhibition (Canavalia ensiformis): inactive; inhibition (Prunus dulcis): inactive

# Reference: ChEMBL document CHEMBL1212886, “New N-(phenoxydecyl)phthalimide derivatives displaying potent inhibition activity towards alpha-glucosidase” (Bioorg Med Chem, 2010)
